Measurements from ChEMBL document CHEMBL1134416, “Statistical molecular design, parallel synthesis, and biological evaluation of a library of thrombin inhibitors” (J Med Chem, 2001).

How the values were obtained:
[1] = Estimation of membrane permeability by migration behavior in micellar media; type: ADME
Summary of the method: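 Capillary electrophoresis in MEKC mode on untreated fused-silica capillaries (50 µm i.d., 26.5 cm effective length), 300 V/cm, capillary at 37.0 ± 0.1 °C for log k′. Micellar electrolyte: 100 mM sodium cholate in sodium phosphate buffer pH 7.4, I = 0.05. Rinses with 0.1 M NaOH, water, then electrolyte before each run. Hydrodynamic injection at 20 mbar for 5 s. Read-out: log k′.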

[2] = Estimation of membrane permeability; type: ADME
Prothrombin = Prothrombin (Homo sapiens, UniProt P00734); assay: Inhibitory activity against thrombin
Serine protease 1 = biological target: T1, Serine protease 1 (Bos taurus, UniProt P00760); assay: Inhibitory activity against bovine Trypsin
T1 sequence (P00760 whole entry): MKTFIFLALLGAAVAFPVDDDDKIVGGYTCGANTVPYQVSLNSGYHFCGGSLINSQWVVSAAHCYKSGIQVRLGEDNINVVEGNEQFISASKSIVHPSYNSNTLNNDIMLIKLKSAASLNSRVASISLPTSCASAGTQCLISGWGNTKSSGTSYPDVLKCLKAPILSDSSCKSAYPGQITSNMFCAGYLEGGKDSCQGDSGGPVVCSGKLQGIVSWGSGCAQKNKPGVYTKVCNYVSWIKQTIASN
Summary of the method: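 Bovine trypsin at 0.25 mg/L final in 0.05 mol/L Tris-HCl pH 8.2 (20 °C) with 20 mM CaCl₂. Inhibitor at seven assay levels of […], preincubated 5 min with enzyme at 37 °C. S-2222 chromogenic substrate at assay levels of 15, 25 and 50 µM. A405 read every 10 s for 110 s. Ki obtained by linear regression.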

Row | CE logK' [1] | pKa [2] | IC50 (Prothrombin) [nM] | Ki (Serine protease 1) [µM] | Compound
1 | 0.85 | 8.3 | 10700 | – | NCc1ccc(CCOc2cccc(OS(=O)(=O)c3ccccc3)c2)cc1O
2 | 0.96 | 10.5 | 56.2 | 0.263 | COc1c(Cl)cc(Cl)cc1S(=O)(=O)Oc1cccc(OCCc2ccc(C(=N)N)cc2)c1
3 | 1.41 | – | – | – | O=S(=O)(Oc1cccc(OCCc2cccc(O)c2)c1)c1cccc(Cl)c1Cl
4 | 1.57 | – | – | – | COc1c(Cl)cc(Cl)cc1S(=O)(=O)Oc1cc(C)cc(OCCc2cccc(O)c2)c1
5 | 1.08 | 8.3 | 11200 | – | CCc1cc(OCCc2ccc(CN)c(O)c2)cc(OS(=O)(=O)c2cccc(Cl)c2Cl)c1
6 | 1.42 | – | – | – | CCc1cc(OCCc2cccc(O)c2)cc(OS(=O)(=O)c2ccccc2)c1
7 | 0.97 | 9 | 1230 | – | Cc1cc(OCCc2ccc(CN)cc2)cc(OS(=O)(=O)c2cccc(Cl)c2Cl)c1
8 | 1.4 | – | – | – | COc1ccc(C)cc1S(=O)(=O)Oc1cccc(OCCc2ccccc2)c1

Continued, compound first:

Row | Compound | CE logK' [1] | pKa [2] | IC50 (Prothrombin) [nM] | Ki (Serine protease 1) [µM]
9 | Cc1cc(OCCc2ccc(CN)c(O)c2)cc(OS(=O)(=O)c2cc(Cl)ccc2Cl)c1 | 0.98 | 8.6 | 933 | –
10 | COc1ccc(C)cc1S(=O)(=O)Oc1cccc(OCCc2ccc(C(=N)N)c(O)c2)c1 | 1.08 | 6.2 | 575 | 28.2
11 | CCc1cc(OCCc2ccccc2)cc(OS(=O)(=O)c2cc(Cl)ccc2Cl)c1 | 1.85 | – | – | –
12 | CCc1cc(OCCc2ccc(CN)cc2)cc(OS(=O)(=O)c2cc(C)ccc2OC)c1 | 0.87 | 9.3 | – | 6.17
13 | Cc1cccc(S(=O)(=O)Oc2cccc(OCCc3ccc(CN)cc3)c2)c1 | 0.89 | 9.4 | 58900 | –
14 | CCc1cc(OCCc2ccc(C(=N)N)cc2)cc(OS(=O)(=O)c2ccccc2)c1 | 0.88 | 10.9 | 25.1 | –
15 | CCc1cc(OCCc2ccc(C(=N)N)c(O)c2)cc(OS(=O)(=O)c2cc(Cl)cc(Cl)c2OC)c1 | 1.27 | 6.3 | – | –
16 | CCc1cc(OCCc2cccc(O)c2)cc(OS(=O)(=O)c2cc(C)ccc2OC)c1 | 1.3 | – | – | –
17 | Cc1cc(OCCc2ccc(C(=N)N)c(O)c2)cc(OS(=O)(=O)c2cccc(C)c2)c1 | 1.16 | 6.3 | 135 | 32.4
18 | Cc1cc(OCCc2ccccc2)cc(OS(=O)(=O)c2ccccc2)c1 | 1.51 | – | – | –
